The text below walks through data of ChEMBL document CHEMBL5214995, “Orally Bioavailable Quinoxaline Inhibitors of 15-Prostaglandin Dehydrogenase (15-PGDH) Promote Tissue Repair and Regeneration” (J Med Chem, 2022).

Data set [1] in a line: Cmax in CD-1 mouse at 10 mg/kg,ip measured upto 1440 mins by LC-MS/MS analysis. The class given is ADME, organism-based. More on the design: time < 1440 min, dose 10 mg/kg, route ip. The note with it: in vivo. Put shortly: (§1)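 Female CD1 mice were given a single 10 mg/kg IP dose. […] Plasma was extracted with methanol/0.15% formic acid containing N-benzylbenzamide internal standard and analysed by LC-MS/MS against spiked blank-plasma standards. Cmax and AUC were derived by noncompartmental analysis.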

A short description of data set [2]: Aqueous solubility of the compound under shaking condition by LC-MS/MS analysis. The class given is physicochemical. The note with it: buffer.
Data set [3] in a line: AUC in CD-1 mouse at 10 mg/kg,ip measured upto 1440 mins by LC-MS/MS analysis. The following applies: in vivo; for AUC: mouse, 24 h. The class given is ADME, organism-based. More on the design: time < 1440 min, dose 10 mg/kg, route ip. Put shortly: as §1
In data set [4] the test system is Colon. Kind of data set: In vivo activation of PGE2 in C57BL/6J mouse colon tissue assessed as increase in PGE2 level at 5 mg/kg,ip measured after 3 hrs by ELISA. The class given is functional, organism-based. Put shortly: (§2)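 Female C57bl/6J mice aged 8-9 weeks were dosed IP and euthanised 3 h later. Colon and lung were rinsed in ice-cold PBS with indomethacin (5.6 µg/ml), snap-frozen, pulverised, homogenised in cold PBS/indomethacin, sonicated on ice and centrifuged. PGE2 in the supernatant was measured by ELISA in triplicate and normalised to BCA protein as ng PGE2/mg protein.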
A general note: An ELISA detects its analyte on a solid surface through an enzyme-linked reagent.

The test system of data set [5] is Lung. Kind of data set: In vivo activation of PGE2 in C57BL/6J mouse lung tissue assessed as increase in PGE2 level at 5 mg/kg,ip measured after 3 hrs by ELISA. The class given is functional, organism-based. In outline: as §2
For data set [6], the system named is Colon. Kind of data set: In vivo activation of PGE2 in C57BL/6J mouse colon tissue assessed as increase in PGE2 level at 2.5 mg/kg,ip measured after 3 hrs by ELISA. It is filed as functional, organism-based. In outline:
as §2

Data set [7] in a line: Cmax in CD-1 mouse at 10 mg/kg,po measured upto 1440 mins by LC-MS/MS analysis. It is filed as ADME, organism-based. More on the design: dose 10 mg/kg, time < 1440 min, route po. The note with it: in vivo, 24 h. Put shortly:
(§3)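 Female CD1 mice received a single 10 mg/kg PO or 5 mg/kg IV dose in 10% DMSO, 25% PEG400, 1% Tween-80 and 64% D5W (pH 7.4). Groups of three were killed at 0–1440 min, with blood taken by cardiac puncture into ACD. Plasma was extracted into methanol with formic acid and internal standard, and drug was quantified by LC-MS/MS against spiked blank-plasma standards. Cmax and AUC came from noncompartmental analysis.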

Data set [8] has as its system Colon. Briefly: animal or person. The following applies: Mus musculus, C57BL/6J, po, 1.5 h, read-out: INH.
The subject of data set [9] is Colon. Briefly: animal or person. The following applies: Mus musculus, C57BL/6J, po, 0.5 h, read-out: INH.
The test system of data set [10] is Mus musculus. Kind of data set: Protection against DSS-induced acute ulcerative colitis in […] mouse assessed as increase in body weight at 40 mg/kg,po measured upto 12 days of administration. It is filed as functional, organism-based. The note with it: time <= 12.0 day.
Data set [11] can be described thus: AUC in CD-1 mouse at 10 mg/kg,po measured upto 1440 mins by LC-MS/MS analysis. The note with it: in vivo, 24 h. More on the design: time < 1440 min, dose 10 mg/kg, route po. The class given is ADME, organism-based. Put shortly:
as §3

The nature of data set [12]: Oral bioavailability in CD-1 mouse at 10 mg/kg measured upto 1440 mins by LC-MS/MS analysis. The following applies: in vivo, 24 h. It is filed as ADME, organism-based. Put shortly: as §3
Data set [13] is described as follows: Apparent permeability of the compound from apical to basolateral side in human Caco-2 cells measured upto 120 mins by LC-MS/MS analysis. The class given is ADME, cell-based. The following applies: caco-2, 2 h. In outline:
(§4)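 Caco-2 cells were grown three weeks on 12-well Transwells in DMEM with 20% FBS and supplements, then washed in HBSS with Ca/Mg and 0.5% FBS. Monolayers were used only if TEER exceeded 800 Ωcm², and TEER was rechecked after the assay.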
Background: Caco-2 monolayers are a common model of the intestinal barrier.

Data set [14] relates to Mus musculus. Kind of data set: Protection against DSS-induced acute ulcerative colitis in […] mouse assessed as increase in colon length at 40 mg/kg,po measured after 12 days of administration. The note with it: time 12.0 day. It is filed as functional, organism-based.
A short description of data set [15]: AUC in CD-1 mouse at 5 mg/kg,iv measured upto 1440 mins by LC-MS/MS analysis. The class given is ADME, organism-based. Further details: dose 5 mg/kg, time < 1440 min, route iv. The following applies: in vivo, 24 h. Put shortly:
as §3

The subject of data set [16] is Mus musculus. Briefly: Protection against DSS-induced acute ulcerative colitis in […] mouse assessed as decrease in cryptitis score at 40 mg/kg,po measured after 12 days of administration. The class given is functional, organism-based. The note with it: time 12.0 day.
Data set [17] deals with Mus musculus. Briefly: […] activity against bone marrow transplanted mouse model assessed as increase in total WBC repopulation at 10 mg/kg,ip bid measured by flow cytometry after 15 days post-transplant recovery period. The note with it: time 15.0 day. The class given is functional, organism-based. A general note: A flow cytometer gives signals particle by particle.

Data set [18] relates to Mus musculus. Kind of data set: Protection against DSS-induced acute ulcerative colitis in […] mouse assessed as decrease in cryptitis score at 10 mg/kg,ip measured after 12 days of administration. It is filed as functional, organism-based. The note with it: time 12.0 day.
Data set [19] in a line: Apparent permeability of the compound from basolateral to apical side in human Caco-2 cells measured upto 120 mins by LC-MS/MS analysis. It is filed as ADME, cell-based. The following applies: caco-2, 2 h. Put shortly: as §4
The subject of data set [20] is Mus musculus. Briefly: Protection against DSS-induced acute ulcerative colitis in […] mouse assessed as increase in body weight at 10 mg/kg,ip measured from 7 to 12 days of administration. The class given is functional, organism-based. The following applies: time 7-12 day.
The subject of data set [21] is Lung. Briefly: In vivo activation of PGE2 in C57BL/6J mouse lung tissue assessed as increase in PGE2 level at 2.5 mg/kg,ip measured after 3 hrs by ELISA. It is filed as functional, organism-based. In outline: as §2
The subject of data set [22] is Mus musculus. Kind of data set: Protection against DSS-induced acute ulcerative colitis in […] mouse assessed as increase in colon length at 10 mg/kg,ip measured from 8 to 12 days of administration. It is filed as functional, organism-based. The following applies: time 8-12 day.
A short description of data set [23]: Cmax in CD-1 mouse at 5 mg/kg,iv measured upto 1440 mins by LC-MS/MS analysis. It is filed as ADME, organism-based. More on the design: dose 5 mg/kg, time < 1440 min, route iv. The following applies: in vivo, 24 h. In outline:
as §3

Data set [24] deals with Mus musculus. Kind of data set: […] activity against bone marrow transplanted mouse model assessed as increase in RBC repopulation at 10 mg/kg,ip bid measured by flow cytometry after 15 days post-transplant recovery period. The class given is functional, organism-based. The following applies: Erythrocyte, time 15.0 day.

In general, Cmax refers to the peak of the concentration-time curve. A word on the solubility (thermodynamic): it is the concentration in solution at equilibrium with solid. Broadly, the AUC is concentration integrated over time.

Converted amounts (≈) assume the structure as drawn. The source made the active and inactive calls. No cut-off for these calls is given here.

`O=C(c1ccc2ncc(-c3ccc4c(=O)[nH]ccc4c3)nc2c1)N1CCCCC1` gave a maximum concentration (Cmax) in data set [1] (mouse, 24 h) of 7400 ng/mL. In data set [2], this compound registered a solubility (thermodynamic) of 4 µg/mL (≈ 10.4 µM). In data set [3], the AUC was determined as 270 µg·min/mL.

Consider `Cl.Nc1ncc(-c2cnc3ccc(C(=O)N4CCCCC4)cc3n2)cc1Cl`, for which, in [1] (CD-1, mouse, read-out: Cmax), the highest concentration (Cmax) came out at 3000 ng/mL. The outcome in data set [4] and in data set [5] was Active. The exposure (AUC) at 24 h in data set [3] (CD-1, mouse) was 2870 ng·h/mL.

`O=C(c1ccc2ncc(-c3ccc4ncccc4c3)nc2c1)N1CCCCC1` showed a solubility (thermodynamic) in [2] of 55 µg/mL (≈ 149 µM).

`O=C(c1ccc2ncc(-c3ccc4cnccc4c3)nc2c1)N1CCCCC1`: in data set [2], the solubility (thermodynamic) was 14 µg/mL (≈ 38 µM).

Regarding `Cn1ccc2cc(-c3cnc4ccc(C(=O)N5CCCCC5)cc4n3)ccc2c1=O`, the outcome in [6], in data set [10], in [14], in data set [16], in data set [17] and in data set [18] was Active. Besides, the outcome in [20], in data set [4], in data set [21], in data set [22], in [5] and in data set [24] was Active. The Cmax in data set [7] turned out to be 950 ng/mL; in data set [1] (mouse, 24 h) it was 6400 ng/mL; in data set [23], 3000 ng/mL. Also, the inhibition in vivo at 20 mg/kg in [8] was above 80%; in data set [9], above 90%. In addition, the area under the curve (AUC) in data set [11] was found to be 256 µg·min/mL; in [15], 205 µg·min/mL; in [3], 517 µg·min/mL. This compound also yielded a F in data set [12] of 63%. For the same compound, the figures for the Papp in data set [13] and in data set [19] were 45 10^-6 cm/s and 34 10^-6 cm/s, respectively. In data set [2], the solubility (thermodynamic) was 56 µg/mL (≈ 141 µM).
